Assay results published in publication PMC6404779 (Nature medicine, 2018).

Legend:
[1] = tested on: RAF-null MEFs expressing ARAF; assay: ERK signaling in RAF-null MEFs expressing one RAF isoform; type: cell-based, Mouse; conditions: 1hr
Procedure, shortened: (§1)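 RAF-less MEFs came from Araflox/lox;Braflox/lox;Craflox/lox;RERT ert/ert MEFs. Doxycycline-inducible wild-type ARAF, BRAF or CRAF was transduced retrovirally without 4-OHT and selected with puromycin/hygromycin. Cells were then infected with Adeno-Cre (MOI 100) and cultured in 1 uM 4-OHT plus 50 ng/ml doxycycline. GFP-positive cells were sorted after 2 weeks. Loss of endogenous RAF and induced expression were confirmed by genomic PCR and Western blot.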

[2] = tested on: RAF-null MEFs expressing BRAF; assay: as above; type: cell-based, Mouse; conditions: 1hr
Procedure, shortened: as §1

[3] = tested on: RAF-null MEFs expressing CRAF; assay: as above; type: cell-based, Mouse; conditions: 1hr
Procedure, shortened: as §1

[4] = tested on: A375 cells with overexpression of BRAF V600E; assay: A375 xenograft with doxycycline-induced BRAF V600E overexpression; type: in vivo, nude mice; conditions: vemurafenib 75mg/kg BID, PLX8394 50mg/kg BID
Procedure, shortened: (§2)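 A375 cells carrying a retroviral tet-regulated BRAF V600E or NRAS Q61K construct (kept in 50 ug/ml hygromycin and 0.2 ug/ml puromycin). 5 million cells were injected s.c. into nude mice fed doxycycline food. At 100 mm3, mice stayed on doxycycline food and received vehicle, reference RAF inhibitor 75 mg/kg BID or test compound 50 mg/kg BID. Tumour size was tracked (n=5; mean±s.d.; two-tailed unpaired t-test).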

[5] = tested on: A375 cells with NRAS Q61K expression; assay: A375 xenograft with doxycycline-induced NRAS Q61K; type: in vivo, nude mice; conditions: vemurafenib 75mg/kg BID, PLX8394 50mg/kg BID
Procedure, shortened: as §2

[6] = tested on: BRAF K601E CRC PDX tumors; assay: Colorectal cancer PDX model; type: in vivo, NSG mice; conditions: vemurafenib 75mg/kg BID, PLX8394 50mg/kg BID
[7] = tested on: BRAF G466V PDX tumors; assay: Colorectal cancer PDX model; type: in vivo, NSG mice; conditions: Cetuximab 50 mg/kg IP twice weekly, vemurafenib 75 mg/kg BID, PLX8394 50 mg/kg BID

CCCS(=O)(=O)Nc1ccc(F)c(C(=O)c2c[nH]c3ncc(-c4ccc(Cl)cc4)cc23)c1F [vemurafenib, reference compound]
effect on ERK signaling, cells expressing only ARAF [1]: activated ERK signaling
effect on ERK signaling, cells expressing only BRAF [2]: activated ERK signaling
effect on ERK signaling, cells expressing only CRAF [3]: activated ERK signaling
response of ERK signaling and tumor growth, BRAF V600E amplified [4]: resistance
response of ERK signaling and tumor growth, mutant NRAS [5]: resistance
tumor growth response, single RAF inhibitor [6]: insensitive
response of ERK signaling and tumor growth [7]: insensitive
